Laboratory results from ChEMBL document CHEMBL1144670, “Synthesis and pharmacology of 1-deoxy analogs of CP-47,497 and CP-55,940” (Bioorg Med Chem, 2008).
pEC50, pKi: −log10 of the molar value.

Columns and labels:
Cannabinoid receptor 1 = Cannabinoid receptor 1 (Rattus norvegicus, UniProt P20272); experiment: Displacement of [3H]CP-55940 from CB1 receptor in Sprague-Dawley rat brain membrane; format: cell membranes
[1] = Selectivity for human cloned CB2 receptor over Sprague Dawley rat brain membrane CB1 receptor
Cannabinoid receptor 2 [2] = target: T1, Cannabinoid receptor 2 (Homo sapiens, UniProt P34972); experiment: Displacement of [3H]CP-55940 from human cloned CB2 receptor
Cannabinoid receptor 2 [3] = target: T1, Cannabinoid receptor 2; settings: CHO, 3 uM
Cannabinoid receptor 2 [4] = target: T1, Cannabinoid receptor 2; experiment: Agonist activity at human CB2 receptor expressed in CHO cells by [35S]GTP-gamma-S binding assay relative to CP-55940; format: functional, cell-based
Method in brief: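 Same hCB2-CHO membrane [35S]GTPγS assay (10 µM GDP, 0.1 nM radioligand, 1.5 h, 30 °C). Net stimulation at each concentration was expressed as percent of that given by 3 µM CP-55,940, run as an internal standard in each experiment. Emax came from nonlinear regression of the concentration-effect curves, mean ± SEM of 3-6 experiments in triplicate.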

Cannabinoid receptor 2 [5] = target: T1, Cannabinoid receptor 2; experiment: Agonist activity at human CB2 receptor expressed in CHO cells by [35S]GTP-gamma-S binding assay; format: functional, cell-based
Method in brief: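 [35S]GTPγS binding on membranes of CHO cells stably expressing human CB2. 10 µg membrane protein was incubated 1.5 h at 30 °C in 50 mM Tris-HCl pH 7.4, 3 mM MgCl2, 0.2 mM EGTA, 100 mM NaCl, with 10 µM GDP, 0.1 nM [35S]GTPγS, 0.1% BSA and agonist over a concentration range. Nonspecific binding was set with 20 µM GTPγS. Filtration was followed by scintillation counting. EC50 came from nonlinear regression, 3-6 experiments in triplicate.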

T1 sequence (P34972 whole entry): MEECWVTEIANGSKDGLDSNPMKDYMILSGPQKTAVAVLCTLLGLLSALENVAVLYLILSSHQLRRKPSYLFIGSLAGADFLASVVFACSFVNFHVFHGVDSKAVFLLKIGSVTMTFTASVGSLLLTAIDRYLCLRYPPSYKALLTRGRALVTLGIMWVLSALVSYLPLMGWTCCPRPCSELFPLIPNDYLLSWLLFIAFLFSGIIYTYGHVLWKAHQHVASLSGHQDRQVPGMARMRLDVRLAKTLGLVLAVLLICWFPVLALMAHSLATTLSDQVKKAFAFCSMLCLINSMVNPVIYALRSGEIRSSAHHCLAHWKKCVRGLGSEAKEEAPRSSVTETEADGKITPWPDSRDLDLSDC
Cannabinoid receptor 1, sequence (P20272 whole entry): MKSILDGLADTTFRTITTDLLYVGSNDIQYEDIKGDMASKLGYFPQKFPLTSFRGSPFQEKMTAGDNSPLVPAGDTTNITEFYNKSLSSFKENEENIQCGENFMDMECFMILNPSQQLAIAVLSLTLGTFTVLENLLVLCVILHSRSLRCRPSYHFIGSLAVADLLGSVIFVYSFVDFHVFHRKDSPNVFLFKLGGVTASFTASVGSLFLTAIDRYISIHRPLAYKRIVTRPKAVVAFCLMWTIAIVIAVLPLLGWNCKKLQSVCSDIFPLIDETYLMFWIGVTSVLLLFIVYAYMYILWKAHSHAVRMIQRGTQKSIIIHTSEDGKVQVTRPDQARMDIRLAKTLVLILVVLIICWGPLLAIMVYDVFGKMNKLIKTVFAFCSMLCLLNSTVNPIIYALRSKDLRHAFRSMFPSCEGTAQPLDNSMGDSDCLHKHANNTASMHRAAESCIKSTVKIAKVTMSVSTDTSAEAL

Compound	pKi (Cannabinoid receptor 1)	Ratio Ki [1]	pKi (Cannabinoid receptor 2 [2])	Emax (Cannabinoid receptor 2 [3])	Emax (Cannabinoid receptor 2 [4])	pEC50 (Cannabinoid receptor 2 [5])
CCCCCCC(C)(C)c1ccc([C@H]2CCC[C@@H](O)C2)c(O)c1	8.66	–	–	–	–	–
CCCCCCCC(C)(C)c1ccc([C@@H]2CCC[C@@H](O)C2)cc1	6.71	1.3	6.81	–	–	–
CCCCCCC(C)(C)c1ccc([C@@H]2C[C@H](O)CC[C@H]2CCCO)c(O)c1	–	–	–	85%	–	–
CCC(C)(C)c1ccc([C@H]2CCC[C@@H](O)C2)cc1 (relative stereo)	< 5.00	> 2.5	5.40	–	–	–
CC(C)(C)c1ccc([C@H]2CCC[C@@H](O)C2)cc1 (relative stereo)	< 5.00	–	< 5.00	–	–	–
CCCCCCCCC(C)(C)c1ccc([C@@H]2C[C@H](O)CC[C@H]2CCCO)cc1 (relative stereo)	6.25	1.3	6.38	–	–	–
CCCCCCCC(C)(C)c1ccc([C@@H]2C[C@H](O)CC[C@H]2CCCO)cc1 (relative stereo)	6.58	1.5	6.76	–	–	–
CCCC(C)(C)c1ccc([C@@H]2CCC[C@@H](O)C2)cc1 (relative stereo)	5.06	5.7	5.82	–	–	–
CCCCCCC(C)(C)c1ccc([C@@H]2CCC[C@@H](O)C2)cc1 (relative stereo)	6.19	3.6	6.75	–	–	–
CCCCCC(C)(C)c1ccc([C@@H]2C[C@H](O)CC[C@H]2CCCO)cc1 (relative stereo)	6.51	1.4	6.66	–	–	–
CCCC(C)(C)c1ccc([C@@H]2C[C@H](O)CC[C@H]2CCCO)cc1 (relative stereo)	5.42	2.1	5.75	–	–	–
CCCCC(C)(C)c1ccc([C@@H]2CCC[C@@H](O)C2)cc1 (relative stereo)	5.76	3.2	6.26	–	–	–
CCCCCC(C)(C)c1ccc([C@@H]2CCC[C@@H](O)C2)cc1 (relative stereo)	5.99	4.8	6.67	–	66%	7.40
CCCCCCCC(C)(C)c1ccc([C@H]2CCC[C@@H](O)C2)cc1 (relative stereo)	6.10	1.2	6.17	–	–	–
CCCCCCCCC(C)(C)c1ccc([C@H]2CCC[C@@H](O)C2)cc1 (relative stereo)	5.77	1.5	5.95	–	–	–
CC(C)(C)c1ccc([C@@H]2CCC[C@@H](O)C2)cc1 (relative stereo)	< 5.00	–	< 5.00	–	–	–
CCCCCC(C)(C)c1ccc([C@H]2CCC[C@@H](O)C2)cc1 (relative stereo)	5.68	4.6	6.34	–	–	–
CCCCCCC(C)(C)c1ccc([C@H]2CCC[C@@H](O)C2)cc1 (relative stereo)	5.53	13	6.64	–	–	–
CCCCC(C)(C)c1ccc([C@H]2CCC[C@@H](O)C2)cc1 (relative stereo)	< 5.00	> 16	6.19	–	–	–
CC(C)(C)c1ccc([C@@H]2C[C@H](O)CC[C@H]2CCCO)cc1 (relative stereo)	< 5.00	–	< 5.00	–	–	–
CCC(C)(C)c1ccc([C@@H]2C[C@H](O)CC[C@H]2CCCO)cc1 (relative stereo)	< 5.00	> 7.3	5.87	–	–	–
CCCCC(C)(C)c1ccc([C@@H]2C[C@H](O)CC[C@H]2CCCO)cc1 (relative stereo)	6.24	0.8	6.15	–	–	–
CCCCCCCCC(C)(C)c1ccc([C@@H]2CCC[C@@H](O)C2)cc1 (relative stereo)	6.13	0.7	5.97	–	–	–
CCC(C)(C)c1ccc([C@@H]2CCC[C@@H](O)C2)cc1 (relative stereo)	< 5.00	> 2.7	5.42	–	–	–
CCCC(C)(C)c1ccc([C@H]2CCC[C@@H](O)C2)cc1 (relative stereo)	< 5.00	> 4.9	5.69	–	–	–
CCCCCCC(C)(C)c1ccc([C@@H]2C[C@H](O)CC[C@H]2CCCO)cc1 (relative stereo)	6.26	2.3	6.62	–	–	–
